According to the RNAGym collection of RNA variant scans (doi:10.1126/science.aae0568):
Fewer inactive variants are shown than the library holds.

B1: tRNA (parent)
chain: GUUCCGUUGGCGUAAUGGUAACGCGUCUCCCUCCUAAGGAGAAGACUGCGGGUUCGAGUCCCGUACGGAACG

Variants of: B1
Assay: yeast fitness relative to wild type (ratio to wild type); higher = fitter; tRNA-Arg(CCU), competitive growth, 37 C, YPD
How it was run: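 A pool of Saccharomyces cerevisiae strains, each with a tRNA-Arg(CCU) gene variant at the native genomic locus, was competed in YPD at 37°C for 24 hours across six parallel replicates. The variants had been chemically synthesised at a 3% per-site mutation rate over 69 sites, and gene amplicons before and after competition were read by 100-nucleotide paired-end sequencing. Darwinian fitness relative to wild type rested on changes in genotype frequencies. Genotypes required ≥ 100 starting reads, and estimates < 0.5 were set to 0.5.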

| Variant | yeast fitness |
| --- | --- |
| GUUCCGAUGGCGUAAUGGUAACGCGUCUCCCUCCUAAGGAGAAGACUGCUGGUUCGAGUCCCGUACGGAACG | 0.69 |
| GUUCCGUUAGCGUAAUGGUAACGCGUCUCCGUCCUAAGGAGAAGACUGCGGGUUCCAGUCCCGUAAGGAACG | ≤ 0.5 |
| GUUCCGUUGACGUAAUGGUAACACGUCUCCCUCCUAAGGAGAAGGCUGCGGGUUCGAGUCCCGUACGGAACG | ≤ 0.5 |
| GUUCCGUUGGCGUAAUGGUAACGCCUCUCCCUCAUAAGGAGAAGAUUGCGGGUUCGAGUCCCGUACGGAACG | 0.555 |
| GUUCCGUUGGCGUAAUGGUAGCGCGUCUCCCUCCUAAGGAGAAGAAUGCGGGUUCGAGUCCCGUACGGACCG | 1.07 |
| GUUCCGUUGGCGUACUGGUAACGCGUCUCCGUCCUAAGGAGAAGACUGCGGGUUAGAGUCCCGUACGGAACG | 0.608 |
| GAUCGGUUGGCGUGAUGGUAACGCGUCUCGCUCCUAAGGAGAAGAUUGCGGGUUCGAGUCCCGUAAGGAUCG | ≤ 0.5 |
| GUUCCAUUGGCGUAAUGGUAACGCGUCUCCCUCCUAAGGAGAAGACUACGGGUUCGAGUCCCGUCCGGAACG | 0.541 |
| GUUCCAUUGGCGUAAUGGUAGCGCGUCUCCCUCCUAAGGAGAAGAAUGCGGGUCCGAGUCCCGUACGGAACG | ≤ 0.5 |
| GUUCCGUUGGCGUAAUGGUAACGCGUCUCCCUCCUAAGGAGAAGACUGCGGGUUUGCGUCCCGUACGGAACG | 0.584 |
| GUUCCGUUGGCGUAAUGGUAACGCGUCUCCCUCCUAAGGAGUAGACCGCGAGUUCGAGUCCCGUACGGACCG | 0.502 |
| GUUCCGUUGCCGUAAUGGUAACGCGUCGCCCUGCUAAGGAGAAGACUGUGGGUUCGAGUCCCGUACGGAACG | ≤ 0.5 |
| GUUCCGUUGGCGUAAUGGUAACGCGUCUCCCUCCUAAGGCGAAGACUGCGGGCUCGAGUCCCGUACGGAACG | 0.828 |
| GUUCCGUUGGCGUAAUGGUAACGCGUCUCGCUCCUAAGGAGAAGCCUGCGGGUUCGAGUCCCGUACGGAACG | 0.669 |
| GUUCCGUUGGCGUAAUGGUAACGCGUCUCCCUCUUAAGGAGAAGACUGAGGGUUCGAGUCCCGUACGGCACG | ≤ 0.5 |
| GUUCCGUUGGCAUAAAGGUAACGCGUCUCCCUCCUAAGGAGAAGUCUGCGGGUUCGAGUCCCGUACGGAACG | 0.629 |
| GUUCCGUUGGCGUAUUGGUAACGGGUCUCCCUCCUAAGGAGAAGACUGCGGGUUCGAGUCCCAUACGGAACG | ≤ 0.5 |
| GUUCCGUUGGCGUAAUGGUAACGCGUCUCCCCCCUAAGGUGAAGACUGCGGGUUCGAGCCCCGUACGGAACG | 0.718 |
| GUACCGUUGGGGUAAUGGUAACGCGUCUCCCUCCUAAGGACAAGACUGCGGGUUCGAGUCCCGUACGGAACG | 0.61 |
| GUUUCGUUGGCGUCAUGGUAACGCGUCUCCCUCCUAAGGAGAAGACUGCGGGUUCGAGAUCCGUACGGAACG | ≤ 0.5 |
| GUUCCGUUGGAGUAAUGGUAACGCGUCUCCCUCCUAAGAAGAAGACUGCGGGUUCGAGUCCCGUACGGAACG | 0.63 |
| GUUCCGUUGGCGUAAUGGUAAUGCGUCUCCCUCCUAAGGAGAUGACUGUGGGUUGGAGUCUCGUACGGAACG | 0.534 |
| GUUCCGUUGGCGUAAUGGUUACGCGUCCCCCUCCUAAGGUGAAGACUGCGGGUUCGAGUCCCGUACGGAUCG | ≤ 0.5 |
| GUUCCGUUGCCGUAAUGGUAACGCGUUUCCCUCCUAAGGAGAAGACUGCGGGUUCGAGUCCCGUCCGGAACG | 0.552 |
| GUUCGGUUCGCGUAAUGGUUGCGGGUGUCCCUCCUAAGGAGAGGACUGCGGGUUCGAGUCCCGUACGGAACG | ≤ 0.5 |

| Variant | yeast fitness |
| --- | --- |
| GUUCUGUUGGCGUAAUGGUAACGCGUCUCCCUUCUAAGGAGAAGACUGGGGGUUCGAGUCCCGUCCGGAACG | ≤ 0.5 |
| GUUGCAUUGGCGUAAUGGUAACGUGUCUCCCUCCUAAGGUGAAGACUGCGGGUUCGAGUCCCGUCCGGUACG | 0.815 |
| GUUCCGUUGGCGUAUUGGUAACGCGUCUACCUCCUAAGGAGAAGACUGCCGGUUCGAGUCCCGUACGGAACG | ≤ 0.5 |
| GUACCGUUGGCGUAAUGGUAAGGCGUCUUCCUCCUAAGGAGAAGACUGCGGGUUCGAGUCCCGUACGGAACG | 0.55 |
| GUUCCAUUGGCGUAAUGGUAUCGCGUCUCCCUCCUAAGGAGAAGACUGCGGGUUCGAGUCCCGUACGGAACG | 0.659 |
| GUUCCGUUGGCGUAAUGGUAACGCGUCUCCCUCCUAAGGAGAAGACUGCGGGUUCGGGUCCCGUACGCAACG | 0.857 |
| GUUCCGUUGGCGUAAUGGUAACGCGUCUCCCACGUAAGGAGAAGACUGCGGGUUCGAGUCCCGUACGGAACG | ≤ 0.5 |
| GUUCCGUUAGUGUAAUGGUAACGCGUCUCCCUCCUAGGGAGAAGCCUGCGGGUUCGAGUCCCGUACGGAACG | 0.603 |
| GUUCCGUUGGCGUAAUGGUAUCGCGUCUCCCUCCUAAGGAGAAGACUGCGGGUUCAAGUCCCGUACAGAACG | ≤ 0.5 |
| GUUCUGUUGGCGUAAUGGUAACGCGUCCCCCUGCUAAAGAGAAGACUGCGGGUUCGAGUCCCGGACGGAACG | ≤ 0.5 |
| GUUCCGUUGGCGUAAUGAUAACGCAUCUCCCUCCUAAAGAGAAGACUGCGGGUUCGGGUCCCGUACGGAACG | ≤ 0.5 |
| GUUCCGUUGGCGUAAUGGUAACGCGUUUCCCUCCCACGGUGAUGACUGCGGGUUCGAGUCCCGUACGGAACG | ≤ 0.5 |
| GUUCCGUUGGCGUAAUGGUAAGGCGUCUCCCUCCUAAGGAGAAGACUGCGGCUUCGACUCCCGUUCGGAACG | 0.592 |
| GUUCCGUUGGCGUAAUGGUAACGCGUCUCCCUCCCAAGGAGAAGACUGCGCGUUUGAGUCCCGUACGGAACG | ≤ 0.5 |
| GUUCCAUUGGCGUAGUGGUAACGCGUCUCACUCCUAAGGAGAAGACUGCGGGUUCGGGUCCCGUACGGAACG | ≤ 0.5 |
| GUUCCGUUGGCGUAAUGGUAACGCGUCUCCCUCCUAAGGAGAGGACUGCGAGUUGGAGUUCCGUACGGAACG | ≤ 0.5 |
| GUUCCGUUGGCGUAAGGGUAACGCGUCUCCCUCCUAAGGCGAAGACUGCGGGUUCGAGUCCCGUACGGAACG | 0.761 |
| GUUCCGAUGGCGUAAUGGUAACGCGUCACCCUCCUAAGGAGAAGACUGCGGGUUCGAGUCCCGUACGGCACG | ≤ 0.5 |
| GUUCCGUUGGCGUAAUGGCAACGCGUCUCCCUCCUACGGAGAAGACUGCGGGUUCGAGUCCCAUACGGAACG | ≤ 0.5 |
| GUUCCGUUGGUAUAAUGGUAACGCGUCUCCCUCCUAAGGAGAAGACUGCGGGUUCGAGUCCCGUAUGGAACG | 0.587 |
| GUUCCGUUGGCGUAAUGGUAACGAGUCUCCUUCCUAAGGAGAAGACUGCGGGUUCCAGUCCCGUACGGAACG | ≤ 0.5 |
| GUCCCGUUGGCGUAAUGGUAACGCGUCUCCGUCCUAAGGAGAAGACUGCGGGUUCGAGUCCCGUACGGAACG | 0.86 |
| GUUCCGUUGGCGUUAUGGUAACGCGUCUCCCUCCUAUGGAGAAGACUGCGGGUUCGAGACCCGUACGGAACG | ≤ 0.5 |
| GUGCCGUUGGCGUAGUGGUAACGGGUCUCCCUCCUAAGGAGAAGACUGCAGGUUCGAGUCCCGUACGGAACG | 0.539 |
| GUUCCGUUGGCGUAAUGGUAACGCGUCUCCCUCCUAAGGAUAAGACUGCGCGUUCGAGUCCCGUACGGAACG | 0.565 |

| Variant | yeast fitness |
| --- | --- |
| GUUACGUUGGCGUAAUGGUAACGCGUCUUCCUCCUGAGGAGAAGACUGCGGCUUCGAGUCCCGUACGGAACG | ≤ 0.5 |
| GCUCCGUUGGCGUAAUGGUAACGCGUCUCCCUCCUAGGGAGAAGACUGCGGGUUGGAGUCCCGAACGGAACG | ≤ 0.5 |
| GUUCCGUUGGCGUAAUGGUAACGCGUCUCCCUCCUAACGAGAAGACCGCGGGUUCGAGUCCCGUUCGGAACG | ≤ 0.5 |
| GUUCCGUUGGCGUAAUGGUAACGCGCCUCCCUCCUAAGGAGAAGACUGCGGGUUCGAGUCCUGUACGGAACG | 0.823 |
| GUUCCGUUGGCGUAAUGGUAACGCGUCUCCCUCCUAAGGAGAAAACUGCGGGUUCAAGUCCCGUACGGAACG | 1.05 |
| GUUGCGUUGGCGUAAUGGUAGCGCGUCUCCCUCCUAAGGAGAAGUCUGUGGGUUCGAGUCCCGAACGGAACG | 0.556 |
| GUUCCGAUGGCGUAAUGGUAAAGUGUCUCCCUCCUUAGGAGAAGACUGCGGGUUCGAGUCCCGUACGGAACG | ≤ 0.5 |
| GUUCCGUUGGCGUAAUGGUAAAGCGUCUCCCUCCUAAGGCGAAGACUGCCGGUUCGAGUCCCGUACGGAACG | 0.908 |
| GUUCCGAUGGCGUAAUGGUAACGCGUCUCCCUCCUAAGGAGAAGACUGCGGGUUCGAGUCCCGUGCGGAACG | 1.03 |
| GUUCAGUUGGCGUAACGGUAACGCGUCUCCCUCCUAAGGAGUAGACUGCGGGUUCGAGUCCCGUACGGAACG | 0.672 |
| GUUCCGUUGGCGUAAUGGUAACGCGUCUCCCUACUAAGGAGAAGACUGCGGGUUGGAGUCCCGUAUGGAACG | ≤ 0.5 |
| GUUUCGUUGGCGUAAUGGUAACGCGUCUCCCUCCUAAGGAGAAGACUGCGGGUUGGAGUCCCGUACGGAACG | 0.636 |
| GUUCCGUUGGCGUAAAGGUAACGGGUCUCCCUCCUAAGGAGACGACUGCGGGUUCGAGUCCCAUACGGAACG | ≤ 0.5 |
| GUUACGUUGGCGUAAUCGUAACGCGUCUCCCUCCUUAGAAGCAGACUGCUGGUUCGAGUCCCAUACGGAACG | 0.589 |
| GUUCCCUUGACGUAAUAGUAACGCGUCUCCCUCCUUAGGAGAAGACUGCGCGUUCGAGUCCCGUACGGCACG | ≤ 0.5 |
| GUUCCAUUGGCGUAAUGGUAAAGCGUCUCCUUCCUAAGGAGAAGACUGCGGGUUCGAGUCCCGUACGCAACG | 0.709 |
| GUUCCGUUGGCAUAAUGGUAACGCGUCUCCCUCCUAAGGAGAAGACUGUGGGUUCGAGUCCUGUACGGAACG | 0.68 |
| GUUCCGUUGGCGUAAUGGUAACGCGUCUCCCUCCUAAGCAGCAGCCUGCGGGUUCGAGUCCCGUACGGAACG | 0.538 |
| GUUCCGUUGGCGUAAUGGUAACGCGUCUCCCUCCUAACCAGAAGACUGCGGGUUCCAGUCCCGUACGAAACG | ≤ 0.5 |
| GUUCCGUUGGCGUAAUGGUAACGCGUCUCCCUCCUAAGGAGAAGACUGCGGGUUCGACUCCCGUACGAAACG | 0.776 |
| GUUCCGUUGGCGUAAUGGUAAGGCGUCUCCCUCCUAAGGAGAAGACUGCGAGUUCGAGUCCCGUACGGAACG | 0.749 |
| GAUCCGUUGGCGUAAUGGUAACGCGUCUCCCUCCUAAGGAGAAGACUGAGGGUUCGAGUCCCGUACGGAACG | 0.637 |
| GUUCCGUUGGCGUAACGGUAACGCGUCUCCCUCCUAAGGAGAAGACUGCGGGUUUGAGUCCCGUACGGAACG | 0.831 |
| GUUCCGUUGGCGUAAUGGUAACGCGUCGCCCUCGUAAGGAGAACACUGCGGGUUCGAGUCGCGUACGGAACG | 0.558 |
| GUUCGAUUGGCGUAAUGGUAACGCAUCUCCCUCCUAAGGAGAAGACUGCGGGUUCGAGUCCCGUACGGAACG | 0.675 |
